These results are taken from ChEMBL document CHEMBL1144594, “Synthesis and biological evaluation of 4-amino derivatives of benzimidazoquinoxaline, benzimidazoquinoline, and benzopyrazoloquinazoline as potent IKK inhibitors” (Bioorg Med Chem Lett, 2007).

The subject of assay [1] is Mus musculus. Put plainly: Reduction of LPS-induced serum TNFalpha levels in BALB/c mouse at 30 mg/kg, po relative to control. The class given is functional. Set-up: scale not given: the % may be the effect or the level left. The gist of the method:
(§1)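 Female BALB/c mice, 6–8 weeks old, got inhibitor in 0.2 mL aqueous solution by oral gavage. One hour later they were challenged ip with 1 µg E. coli O111:B4 LPS in 500 µL PBS. Serum was taken 90 min after challenge and TNF-α measured by EIA. Inhibition is relative to vehicle-only LPS-challenged controls.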

Assay [2] concerns Mus musculus. Put plainly: Reduction of LPS-induced serum TNFalpha levels in BALB/c mouse at 100 mg/kg, po relative to control. The class given is functional, organism-based. On the set-up: dose 100 mg/kg. Summed up: as §1
In assay [3] the target is T1, Inhibitor of nuclear factor kappa-B kinase subunit beta (Homo sapiens, UniProt O14920).
T1 sequence (O14920 whole entry): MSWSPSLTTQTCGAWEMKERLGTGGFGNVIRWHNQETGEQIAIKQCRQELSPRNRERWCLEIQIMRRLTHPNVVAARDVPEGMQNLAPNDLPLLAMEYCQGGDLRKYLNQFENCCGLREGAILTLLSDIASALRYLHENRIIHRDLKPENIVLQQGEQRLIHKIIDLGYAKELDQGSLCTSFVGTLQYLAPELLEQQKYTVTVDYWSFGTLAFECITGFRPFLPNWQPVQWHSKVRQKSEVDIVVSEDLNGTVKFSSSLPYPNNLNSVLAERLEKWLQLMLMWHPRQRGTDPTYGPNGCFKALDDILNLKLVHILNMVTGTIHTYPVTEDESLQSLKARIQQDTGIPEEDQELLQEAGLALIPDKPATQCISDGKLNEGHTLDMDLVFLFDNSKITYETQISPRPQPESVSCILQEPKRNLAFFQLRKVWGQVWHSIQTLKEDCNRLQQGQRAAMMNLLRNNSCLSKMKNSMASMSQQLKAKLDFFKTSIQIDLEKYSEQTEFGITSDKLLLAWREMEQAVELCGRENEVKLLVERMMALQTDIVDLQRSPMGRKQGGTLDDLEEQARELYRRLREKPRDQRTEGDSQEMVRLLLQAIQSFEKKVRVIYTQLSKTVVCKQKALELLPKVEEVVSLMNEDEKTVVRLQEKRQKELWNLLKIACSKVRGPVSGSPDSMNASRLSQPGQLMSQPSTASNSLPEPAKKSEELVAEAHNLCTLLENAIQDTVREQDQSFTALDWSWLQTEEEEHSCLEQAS
Put plainly: Inhibition of LPS-induced TNFalpha secretion in THP1 cells. Format: functional, cell-based, THP-1.

In assay [4] the target is T1, Inhibitor of nuclear factor kappa-B kinase subunit beta. Put plainly: Inhibition of IKK2. Summed up:
(§2)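 Enzyme (IKK-2 or IKK-1, typically 0.5 µg/mL final) added at 30 °C to 50 µg/mL GST-IκBα substrate and 20 µM ATP. Read-out is GST-IκBα phosphorylation. IC50 is from a single experiment.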

Assay [5] deals with Mus musculus. Put plainly: Reduction of LPS-induced serum TNFalpha levels in BALB/c mouse at 10 mg/kg, po relative to control. Format: functional. Set-up: scale not given: the % may be the effect or the level left. The gist of the method:
as §1

The species named for another assay is Homo sapiens. Put plainly: Selectivity for human IKK2 over human IKK1.
The target of assay [6] is T2, Inhibitor of nuclear factor kappa-B kinase subunit alpha (Homo sapiens, UniProt O15111).
T2 sequence (O15111 whole entry): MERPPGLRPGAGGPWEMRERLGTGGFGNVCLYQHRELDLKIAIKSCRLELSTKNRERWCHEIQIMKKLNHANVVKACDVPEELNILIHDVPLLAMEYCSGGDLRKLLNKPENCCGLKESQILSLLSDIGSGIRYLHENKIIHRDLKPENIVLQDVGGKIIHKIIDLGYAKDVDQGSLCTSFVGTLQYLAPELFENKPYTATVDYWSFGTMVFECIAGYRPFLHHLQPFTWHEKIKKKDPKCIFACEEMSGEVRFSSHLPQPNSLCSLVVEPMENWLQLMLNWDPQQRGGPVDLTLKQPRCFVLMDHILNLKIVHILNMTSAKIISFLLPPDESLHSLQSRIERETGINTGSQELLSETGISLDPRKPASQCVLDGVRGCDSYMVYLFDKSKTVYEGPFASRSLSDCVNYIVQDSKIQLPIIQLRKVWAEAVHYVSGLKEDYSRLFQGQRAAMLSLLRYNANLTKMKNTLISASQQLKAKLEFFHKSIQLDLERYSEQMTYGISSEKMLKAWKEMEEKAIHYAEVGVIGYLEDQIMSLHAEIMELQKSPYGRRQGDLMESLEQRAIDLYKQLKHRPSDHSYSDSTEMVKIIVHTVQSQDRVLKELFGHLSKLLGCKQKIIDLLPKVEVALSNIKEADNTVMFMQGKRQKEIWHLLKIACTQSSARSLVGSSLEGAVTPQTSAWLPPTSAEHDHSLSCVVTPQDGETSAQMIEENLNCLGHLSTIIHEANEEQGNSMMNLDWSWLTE
Put plainly: Inhibition of IKK1. The gist of the method: as §2

The target of assay [7] is T3, Tyrosine-protein kinase ITK/TSK (Homo sapiens) (UniProt Q08881).
T3 sequence (whole entry): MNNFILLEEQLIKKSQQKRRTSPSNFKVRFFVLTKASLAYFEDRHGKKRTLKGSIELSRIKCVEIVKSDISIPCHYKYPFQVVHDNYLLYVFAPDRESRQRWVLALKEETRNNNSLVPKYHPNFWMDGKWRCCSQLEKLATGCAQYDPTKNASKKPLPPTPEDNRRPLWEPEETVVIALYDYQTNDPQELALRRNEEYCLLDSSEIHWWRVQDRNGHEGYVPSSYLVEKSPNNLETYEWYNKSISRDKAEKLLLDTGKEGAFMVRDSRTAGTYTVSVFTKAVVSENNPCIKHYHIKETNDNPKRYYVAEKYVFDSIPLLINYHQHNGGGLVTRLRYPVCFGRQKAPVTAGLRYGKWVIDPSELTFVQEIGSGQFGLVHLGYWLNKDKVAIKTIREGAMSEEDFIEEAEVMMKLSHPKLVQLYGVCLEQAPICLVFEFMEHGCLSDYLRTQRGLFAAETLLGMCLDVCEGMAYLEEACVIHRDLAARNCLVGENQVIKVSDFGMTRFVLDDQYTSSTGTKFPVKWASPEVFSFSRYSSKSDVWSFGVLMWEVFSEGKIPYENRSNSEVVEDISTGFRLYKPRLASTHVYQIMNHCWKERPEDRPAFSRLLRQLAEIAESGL
Put plainly: Inhibition of EMT at 50 uM.

In assay [8] the target is Tyrosine-protein kinase Lck (Homo sapiens) (UniProt P06239). The assay can be described thus: Inhibition of LCK at 50 uM.
The target in assay [9] is T4, Inhibitor of nuclear factor kappa-B kinase subunit epsilon (Homo sapiens) (UniProt Q14164).
T4 sequence (whole entry): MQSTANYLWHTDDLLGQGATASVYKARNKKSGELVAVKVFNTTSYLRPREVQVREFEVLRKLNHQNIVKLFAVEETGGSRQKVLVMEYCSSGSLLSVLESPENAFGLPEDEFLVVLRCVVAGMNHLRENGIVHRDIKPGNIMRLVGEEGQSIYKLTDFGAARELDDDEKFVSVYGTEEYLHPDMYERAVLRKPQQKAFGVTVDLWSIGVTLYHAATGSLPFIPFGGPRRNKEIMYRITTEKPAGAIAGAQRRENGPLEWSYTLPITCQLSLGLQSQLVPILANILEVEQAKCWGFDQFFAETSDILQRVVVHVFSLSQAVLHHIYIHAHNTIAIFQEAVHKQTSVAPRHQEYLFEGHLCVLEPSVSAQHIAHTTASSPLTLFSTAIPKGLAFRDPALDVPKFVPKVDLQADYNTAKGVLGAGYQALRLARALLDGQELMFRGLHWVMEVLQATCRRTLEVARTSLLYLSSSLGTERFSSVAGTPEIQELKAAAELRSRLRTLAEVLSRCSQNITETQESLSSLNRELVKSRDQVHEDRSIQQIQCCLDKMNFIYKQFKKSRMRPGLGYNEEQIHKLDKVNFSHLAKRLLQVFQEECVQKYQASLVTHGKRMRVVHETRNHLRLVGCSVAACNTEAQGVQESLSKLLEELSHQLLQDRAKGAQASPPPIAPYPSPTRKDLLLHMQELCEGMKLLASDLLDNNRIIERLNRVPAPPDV
Put plainly: Inhibition of IKKepsilon at 50 uM.

The source made the active and inactive calls. No cut-off for these calls is given here.

Chain of Tyrosine-protein kinase Lck (Homo sapiens) (P06239 2-509 limits assumed): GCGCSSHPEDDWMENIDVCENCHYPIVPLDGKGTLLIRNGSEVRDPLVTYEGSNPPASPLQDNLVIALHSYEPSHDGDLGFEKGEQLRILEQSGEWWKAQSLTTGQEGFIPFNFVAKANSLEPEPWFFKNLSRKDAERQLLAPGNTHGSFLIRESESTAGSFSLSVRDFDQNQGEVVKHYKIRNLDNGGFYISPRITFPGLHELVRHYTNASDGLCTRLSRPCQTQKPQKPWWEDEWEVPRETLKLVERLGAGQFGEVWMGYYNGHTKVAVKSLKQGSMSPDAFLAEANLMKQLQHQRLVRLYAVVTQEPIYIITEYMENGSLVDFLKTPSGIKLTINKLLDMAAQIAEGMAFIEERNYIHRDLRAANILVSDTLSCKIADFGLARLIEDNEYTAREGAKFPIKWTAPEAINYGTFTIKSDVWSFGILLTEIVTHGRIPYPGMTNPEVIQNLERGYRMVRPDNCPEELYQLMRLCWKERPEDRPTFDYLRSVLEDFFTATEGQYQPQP

In turn, `Cc1ccc2nc(NCCN)c3ncc(C)n3c2c1.Cl` gave an Activity with Mus musculus [1] of 50%. The result with Mus musculus [2] was Active.

For `CNc1nc2cc3ccccc3cc2n2c(C)cnc12`, the concentration for half-maximal inhibition (IC50) came out at 340 nM in [3] and 18 nM in [4]. Moreover, in the assay with Mus musculus [5], the Activity is 50%. The Ratio IC50 in the assay filed under Homo sapiens worked out at 13.

Take `Cn1cnc2c(NCCN)nc3cc4ccccc4cc3c21`: the IC50 in assay [3] stood at 5900 nM; in [6] it was 1600 nM; in assay [4], 58 nM.

Consider `CNCCNc1nc2cc3ccccc3cc2c2c(C)cnn12`, for which the concentration for half-maximal inhibition (IC50) in [3] was found to be 1500 nM; in assay [4], 35 nM.

On to `CNCCNc1nc2cc3ccccc3cc2n2c(C)cnc12`, for which the result in [7], in [8] and in assay [9] was inactive. The IC50 in assay [3] turned out to be 1000 nM; in assay [6], 390 nM; in assay [4], 23 nM. Also, the outcome with Mus musculus [2] was Active.

For `CNc1nc2cc3ccccc3cc2c2c1ncn2C`, the results for the IC50 in assay [3] and in [6] were 950 nM and 990 nM, respectively.

`Cc1cnc2c(NCCN3CCCCC3)nc3cc4ccccc4cc3n12`: the IC50 in assay [3] came to 600 nM; in assay [4], 46 nM.

As for `Cc1cnc2c(NCCO)nc3cc4ccccc4cc3n12`, the results for the IC50 in assay [3], in assay [6] and in assay [4] were 1400 nM, 870 nM and 18 nM, respectively. Also, the Ratio IC50 in the assay filed under Homo sapiens is 48.

As to `CNc1nc2cc3ccccc3cc2c2c(C)cnn12`, the IC50 in assay [3] worked out at 8300 nM; in [4] it was 11 nM.

A word on the IC50: it is the midpoint of a concentration-inhibition curve.
